Measurements from ChEMBL document CHEMBL1143122, “Novel analogs of D-e-MAPP and B13. Part 1: synthesis and evaluation as potential anticancer agents” (Bioorg Med Chem, 2008).

How the values were obtained:
MOLT-4 = test: Antiproliferative activity against human MOLT4 cells after 48 hrs; assay type: functional; conditions: MOLT-4, 48 h
In short: (§1)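 NCI 60-cell screen. Cells were grown in RPMI 1640 with 5% FBS and 2 mM L-glutamine, then plated at 5,000–40,000 cells/well according to doubling time and preincubated for 24 h at 37 °C in 5% CO2. Compounds were dissolved in DMSO at 400× the top final concentration and tested at five 10-fold dilutions from 10−4 to 10−8 M for 48 h. Growth was read spectrophotometrically; GI50 is 50% net protein reduction.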

A549 = test: Antiproliferative activity against human A549 cells after 48 hrs; assay type: functional; conditions: A549, 48 h; for CC50: read-out: Log LC50 (the source's name) (converted); for TGI: read-out: Log TGI (converted); in short: as §1
HT-29 = test: Antiproliferative activity against human HT29 cells after 48 hrs; assay type: functional; conditions: HT-29, 48 h; for TGI: read-out: Log TGI (converted); in short: as §1
SK-OV-3 = test: Antiproliferative activity against human SKOV3 cells after 48 hrs; assay type: functional; conditions: SK-OV-3, 48 h; for CC50: read-out: Log LC50 (the source's name) (converted); for TGI: read-out: Log TGI (converted); in short: as §1
HOP-62 = test: Antiproliferative activity against human HOP62 cells after 48 hrs; assay type: functional; conditions: HOP-62, 48 h; for CC50: read-out: Log LC50 (the source's name) (converted); for TGI: read-out: Log TGI (converted); in short: as §1
SW-620 = test: Antiproliferative activity against human SW620 cells after 48 hrs; assay type: functional; conditions: SW-620, 48 h
In short: (§2)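 NCI 60-cell-line screen. Lines grown in RPMI 1640 with 5% fetal bovine serum and 2 mM L-glutamine, plated at 5,000–40,000 cells/well according to doubling time, left 24 h at 37 °C in 5% CO2. Drug stocks in DMSO at 400-fold the top final concentration. Five 10-fold dilutions, 10−4 to 10−8 M, incubated 48 h. Growth read spectrophotometrically as net protein; GI50 taken as 50% reduction.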

RPMI-8226 = test: Antiproliferative activity against human RPMI8226 cells after 48 hrs; assay type: functional; conditions: RPMI-8226, 48 h; for TGI: read-out: Log TGI (converted); in short: as §1
BT-549 = test: Antiproliferative activity against human BT549 cells after 48 hrs; assay type: functional; conditions: BT-549, 48 h; for TGI: read-out: Log TGI (converted); in short: as §1
HOP-92 = test: Antiproliferative activity against human HOP92 cells after 48 hrs; assay type: functional; conditions: HOP-92, 48 h; for TGI: read-out: Log TGI (converted); in short: as §1
[1] = Antiproliferative activity against human NCI-ADR-RES cells after 48 hrs; assay type: functional; conditions: for TGI: read-out: Log TGI (converted); in short: as §1
M14 = test: Antiproliferative activity against human M14 cells after 48 hrs; assay type: functional; conditions: M14, 48 h; for TGI: read-out: Log TGI (converted); in short: as §1
UACC-257 = test: Antiproliferative activity against human UACC257 cells after 48 hrs; assay type: functional; conditions: UACC-257, 48 h; for CC50: read-out: Log LC50 (the source's name) (converted); for TGI: read-out: Log TGI (converted); in short: as §2
SN12C = test: Antiproliferative activity against human SN12C cells after 48 hrs; assay type: functional; conditions: for TGI: read-out: Log TGI (converted); in short: as §1
A498 = test: Antiproliferative activity against human A498 cells after 48 hrs; assay type: functional; conditions: A498, 48 h; for TGI: read-out: Log TGI (converted); in short: as §1
SNB-75 = test: Antiproliferative activity against human SNB75 cells after 48 hrs; assay type: functional; conditions: SNB-75, 48 h; for CC50: read-out: Log LC50 (the source's name) (converted); for TGI: read-out: Log TGI (converted); in short: as §1
[2] = Antiproliferative activity against human HL60(TB) cells after 48 hrs; assay type: functional, HL-60(TB); conditions: HL-60, 48 h; for TGI: read-out: Log TGI (converted)
In short: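 NCI 60-line panel screen: cells grown in RPMI 1640 with 5% fetal bovine serum and 2 mM L-glutamine, plated at 5,000–40,000 cells/well by doubling time, and preincubated 24 h at 37 °C in 5% CO2. Drugs were solubilised in DMSO at 400-fold the final maximum and tested at five 10-fold dilutions from 10−4 to 10−8 M for 48 h. Net protein was read spectrophotometrically, and the concentration giving 50% reduction was reported as log10 GI50.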

Hs-578T = test: Antiproliferative activity against human HS578T cells after 48 hrs; assay type: functional; conditions: for TGI: read-out: Log TGI (converted); in short: as §1
IGROV-1 = test: Antiproliferative activity against human IGROV1 cells after 48 hrs; assay type: functional; conditions: IGROV-1, 48 h; for TGI: read-out: Log TGI (converted); in short: as §1
T47D = test: Antiproliferative activity against human T47D cells after 48 hrs; assay type: functional; conditions: for TGI: read-out: Log TGI (converted); in short: as §2
SF-539 = test: Antiproliferative activity against human SF539 cells after 48 hrs; assay type: functional; conditions: SF-539, 48 h; for TGI: read-out: Log TGI (converted); in short: as §1
HCC 2998 = test: Antiproliferative activity against human HCC2998 cells after 48 hrs; assay type: functional; conditions: HCC 2998, 48 h; for CC50: read-out: Log LC50 (the source's name) (converted); for TGI: read-out: Log TGI (converted); in short: as §1
K562 = test: Antiproliferative activity against human K562 cells after 48 hrs; assay type: functional; conditions: K562, 48 h; for TGI: read-out: Log TGI (converted); in short: as §1
SF-268 = test: Antiproliferative activity against human SF268 cells after 48 hrs; assay type: functional; conditions: SF-268, 48 h; for TGI: read-out: Log TGI (converted); in short: as §1
TK-10 = test: Antiproliferative activity against human TK10 cells after 48 hrs; assay type: functional; conditions: TK-10, 48 h; for CC50: read-out: Log LC50 (the source's name) (converted); for TGI: read-out: Log TGI (converted); in short: as §2
NCI-H23 = test: Antiproliferative activity against human NCI-H23 cells after 48 hrs; assay type: functional; conditions: NCI-H23, 48 h; for CC50: read-out: Log LC50 (the source's name) (converted); for TGI: read-out: Log TGI (converted); in short: as §1
OVCAR-8 = test: Antiproliferative activity against human OVCAR8 cells after 48 hrs; assay type: functional; conditions: OVCAR-8, 48 h; for TGI: read-out: Log TGI (converted); in short: as §1
[3] = read-out: Log LC50 (the source's name) (converted)

## CCCCCCCCCCCCCCN[C@@H](C)[C@H](O)c1ccccc1
MOLT-4
  GI50: 2.29 µM
MOLT-4; read-out: Log TGI (converted)
  TGI: 4.68 µM
A549
  GI50: 1.91 µM
  CC50: 7.08 µM
  TGI: 3.63 µM
HT-29
  GI50: 1.86 µM
  LC50: 6.76 µM
  TGI: 3.55 µM
SK-OV-3
  GI50: 2.34 µM
  CC50: 9.77 µM
  TGI: 4.79 µM
HOP-62
  GI50: 1.95 µM
  CC50: 6.17 µM
  TGI: 3.47 µM
SW-620
  GI50: 2.04 µM
  LC50 (concentration killing 50% of cells): > 100 µM
RPMI-8226
  GI50: 2 µM
  TGI: 4.37 µM
BT-549
  GI50: 1.51 µM
  LC50: 5.75 µM
  TGI: 2.95 µM
HOP-92
  GI50: 1.51 µM
  TGI: 3.09 µM
[1]
  GI50: 1.7 µM
  TGI: 3.39 µM
M14
  GI50: 1.95 µM
  LC50: 6.31 µM
  TGI: 3.55 µM
UACC-257
  GI50: 1.86 µM
  CC50: 6.76 µM
  TGI: 3.55 µM
SN12C
  GI50: 1.82 µM
  LC50 (50% net cell kill): 6.76 µM
  TGI: 3.47 µM
A498
  TGI: 10 µM
SNB-75
  GI50: 1.7 µM
  CC50: 6.61 µM
  TGI: 3.39 µM
[2]
  GI50: 2 µM
  LC50: 8.13 µM
  TGI: 3.98 µM
Hs-578T
  GI50: 2.19 µM
  LC50: > 100 µM
  TGI: 5.5 µM
IGROV-1
  TGI: 3.55 µM
T47D
  GI50: 2.09 µM
  TGI: 3.98 µM
T47D; [3]
  CC50: 7.59 µM
SF-539
  GI50: 1.78 µM
  TGI: 3.39 µM
HCC 2998
  GI50: 1.82 µM
  CC50: 5.75 µM
  TGI: 3.24 µM
K562
  GI50: 1.66 µM
  LC50: 7.41 µM
  TGI: 3.55 µM
SF-268
  GI50: 1.78 µM
  LC50: 6.61 µM
  TGI: 3.39 µM
TK-10
  GI50: 2 µM
  CC50: 6.17 µM
  TGI: 3.47 µM
NCI-H23
  GI50: 1.82 µM
  CC50: 6.76 µM
  TGI: 3.55 µM
OVCAR-8
  GI50: 1.91 µM
  TGI: 4.07 µM

## CCCCCCCCCCCCCCN[C@H](CO)[C@H](O)c1ccccc1
MOLT-4
  GI50: 2.09 µM
A549
  GI50: 1.7 µM
  CC50: 6.03 µM
  TGI: 3.24 µM
HT-29
  GI50: 1.7 µM
  LC50: 5.62 µM
  TGI: 3.09 µM
SK-OV-3
  GI50: 6.76 µM
  CC50: 79.4 µM
  TGI: 24.5 µM
HOP-62
  GI50: 1.48 µM
  CC50: 5.37 µM
  TGI: 2.82 µM
SW-620
  GI50: 2.4 µM
  LC50 (concentration killing 50% of cells): > 100 µM
RPMI-8226
  GI50: 1.66 µM
  TGI: 3.63 µM
RPMI-8226; [3]
  CC50: 7.76 µM
BT-549
  GI50: 1.29 µM
  LC50: 5.5 µM
  TGI: 2.63 µM
HOP-92
  GI50: 1.41 µM
  LC50: 5.89 µM
  TGI: 2.88 µM
[1]
  GI50: 2.09 µM
  LC50: 6.92 µM
  TGI: 3.8 µM
M14
  GI50: 1.86 µM
  LC50: 5.89 µM
  TGI: 3.31 µM
UACC-257
  GI50: 1.7 µM
  CC50: 7.24 µM
  TGI: 3.47 µM
SN12C
  GI50: 1.74 µM
  LC50 (50% net cell kill): 6.46 µM
  TGI: 3.31 µM
A498
  GI50: 18.2 µM
  TGI: 42.7 µM
A498; [3]
  CC50: > 100 µM
SNB-75
  GI50: 2.29 µM
  CC50: 27.5 µM
  TGI: 5.62 µM
[2]
  GI50: 3.31 µM
  LC50: 8.51 µM
  TGI: 3.72 µM
Hs-578T
  GI50: 2.82 µM
  LC50: > 100 µM
  TGI: 6.46 µM
IGROV-1
  GI50: 1.55 µM
  TGI: 3.24 µM
T47D
  GI50: 1.91 µM
  TGI: 3.63 µM
SF-539
  GI50: 1.55 µM
  LC50: 6.03 µM
  TGI: 3.09 µM
HCC 2998
  GI50: 1.66 µM
  CC50: 5.62 µM
  TGI: 3.09 µM
K562
  GI50: 2.24 µM
  LC50: > 100 µM
  TGI: 4.9 µM
SF-268
  GI50: 1.66 µM
  TGI: 3.24 µM
TK-10
  GI50: 2 µM
  CC50: 13.8 µM
  TGI: 4.68 µM
NCI-H23
  GI50: 3.55 µM
  CC50: 64.6 µM
  TGI: 9.77 µM
OVCAR-8
  GI50: 1.86 µM
  TGI: 3.8 µM
